Rows were chosen to be rich in hits. Some 1.2% of all compounds tested hit in one or more screens of this group.
Redox H2O2 prof: compounds producing H2O2 with reducing agent – biochemical, NIH compound library profiling, artefact control for MLSCN library redox annotation, primary screen; DTT-dependent redox cycling H2O2, phenol red/HRP absorbance; 100% = 100 µM peroxide control, 0% = buffer; activation, % at 10 µM; hit rate 0.03% among 200,000;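 active = activation of at least 50% relative to the plate's high and low controls in the primary single-dose screen; inactive = activation below 50%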;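 note: compound incubated with DTT at 0.8 mM final as the reducing agent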
PMI act: increases human mannose-6-phosphate isomerase activity; activation factor at 20 µM; AID 1214; hit rate 0.005% among 190,000; P34949; purified human PMI, coupled resazurin fluorescence, 20 min; active compounds read high; 1 = vehicle control, 0 substrate-free wells;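 active = activation factor of 2 or more at 20 µM, relative to plate controls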
Efa HMGR inh: inhibitors of class II HMG-CoA reductase from Enterococcus faecalis. AID 1066. hit rate 0.41% among 190,000. inhibition, % at 10 µM. purified E. faecalis HMGR, NADPH absorbance 340 nm kinetic;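 active = inhibition above a set limit, the median over all tested compounds plus 3 SD, cut at about 9.5% in these data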;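 note: enzyme runs in reverse so mevalonate oxidation gives rising NADPH absorbance; 0% = complete reaction with DMSO and 100% = background rate lacking mevalonate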
Diaph act CS: diaphorase activation or chemical reduction counter-screen; Diaphorase/resazurin coupled assay, resorufin fluorescence, 16 min; active compounds read high; 1 = vehicle wells, 0 = NADH-free wells; activation factor at 20 µM; hit rate 0.005% among 190,000; AID 1229;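 active = diaphorase activity raised at least twofold by the compound at 20 µM; inactive = activation factor below 2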
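Assay system: Purified diaphorase enzyme from Clostridium kluyveri | Amount: Enzyme 0.07 U/mL final | Dosing: Compound 20 µM once, DMSO 1% | Timing: 16 min reaction at room temperature | Detection: Fluorescence, excitation 544 nm and emission 590 nm | Evaluation: Higher resorufin formation from activation or reduction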
p47phox inh: inhibitors of human p47phox binding. hit rate 0.53% among 220,000. P14598. inhibition, % at 24.7 µM. p47phox/p22phox peptide binding, fluorescence polarization, 2 h;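 active = inhibition above about 30%, limit read from the data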;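 note: 0% = p47phox with labelled peptide and 100% = labelled peptide alone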
Target sequence (P14598 whole entry, looked up): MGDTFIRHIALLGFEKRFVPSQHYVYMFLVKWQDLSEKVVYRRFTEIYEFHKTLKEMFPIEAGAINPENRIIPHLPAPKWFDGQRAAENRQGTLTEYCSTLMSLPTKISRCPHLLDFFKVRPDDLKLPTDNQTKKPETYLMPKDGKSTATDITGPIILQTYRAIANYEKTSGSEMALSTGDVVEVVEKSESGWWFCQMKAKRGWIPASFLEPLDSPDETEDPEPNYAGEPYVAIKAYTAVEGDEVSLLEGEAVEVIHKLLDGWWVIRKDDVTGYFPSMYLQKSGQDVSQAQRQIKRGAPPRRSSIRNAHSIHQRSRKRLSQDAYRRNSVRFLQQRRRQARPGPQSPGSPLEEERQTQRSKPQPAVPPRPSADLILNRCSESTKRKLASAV
PMI act hi M6P: activators of human phosphomannose isomerase at near-saturating mannose 6-phosphate. activation factor at 20 µM. coupled PMI enzyme assay, resazurin fluorescence, 20 min; active compounds read high; 1 = untreated enzyme, 0 = substrate-free blank. hit rate 0.34% among 190,000. P34949;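 active = activation factor of 2 or more at 20 µM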
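Material: human phosphomannose isomerase with PGI, G6PDH, diaphorase coupling enzymes; amount: PMI at 15 ng/mL final; also added: Mannose-6-phosphate 1.0 mM (near-saturating) plus 0.22 mM NADP+; incubation: enzyme reaction with compound 20 min at room temperature; signal: resorufin fluorescence (Ex 544/Em 590 nm) from resazurin via diaphorase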
* hit, by the source's call; x = no result given; + = active, no number.

SMILES	Redox H2O2 prof	PMI act	Efa HMGR inh	Diaph act CS	p47phox inh	PMI act hi M6P
O=C(Cn1c(O)c(/C=C2\C=Nc3ccc(Br)cc32)sc1=O)N1CCCC1	0	1	-3	1	39*	1.1
CCN(Cc1ccncc1)C(=O)CCc1nnc(CCC2CCCCC2)o1	-1	1	12*	1.1	-13	1
CCCn1c(=S)[nH]c2ccccc2c1=O	0	1	15*	0.8	-2	1
COc1cc(NC(=O)c2cc(C)on2)cc(C(=O)Nc2cccc(C(F)(F)F)c2)c1	x	x	x	x	43*	x
CC(=O)CSc1nnc(-c2cnccn2)n1-c1ccccc1	3	0.9	-7	0.9	40*	0.9
N#Cc1cnc(NOCc2ccc(Cl)cc2)nc1	0	1.1	9.6*	1	1	1.1
COc1ccc(-c2noc(CSc3nnc(Cc4ccccc4)n3-c3ccc(Cl)cc3)n2)cc1	2	0.8	-6	0.8	4	0.8
COc1ccc(N(C)C(=O)c2oc(=O)c3ccccc3c2-c2ccc(C)cc2)c(OC)c1	x	x	x	x	6	x
Cn1cccc1Cc1nnc(SCC(N)=O)n1CCc1ccccc1	-1	1	2	0.9	89*	0.9
CCN1C(=O)N(c2cccc3ccccc23)C(C)=CC1(C)C	1	1	-3	0.9	-12	1
COc1ccc(NC(C)=O)cc1S(=O)(=O)N1CCN(C/C=C/c2ccccc2)CC1	-2	1.1	2	1	1	1.1
COC(=O)c1ccccc1NC(=O)Cn1c(CCC(=O)O)ccc1-c1cccs1	1	1.1	2	0.9	-14	1.1
O=C(/C=C/c1ccc(O)c(O)c1)O[C@H](Cc1ccc(O)c(O)c1)C(=O)O	x	x	x	x	-29	x
Cc1cccc(NC(=O)CSc2nc3nc4c(cc3c(=O)n2-c2ccccc2)CCCC4)c1	0	0.8	-7	0.8	14	0.9
COc1ccc(CCNC(=O)CCCn2c(SCC(N)=O)nc3cc4c(cc3c2=O)OCO4)cc1OC	0	0.9	-1	1	0	0.9
C=CCC(=O)OCC(=O)Nc1ccc(Oc2ccccc2)cc1	0	1.1	x	0.9	x	1
CN(C)c1nc(C(F)(F)F)cc(=O)[nH]1	0	1	1	0.9	-12	1
Oc1[nH]c(=S)sc1/C=C1\C(c2ccccc2)=Nc2ccccc21	1	0.9	-5	0.9	32*	0.9
O=C(OC1CCCCC1)c1ccc2c(c1)C1C=CCC1C(C(=O)O)N2 (stereo not given)	2	1.3	-1	0.5	39*	1.8
CC1(C)Oc2ccccc2OC1(O)c1ccc2ccccc2n1 (stereo not given)	0	1.1	-2	0.9	-4	1.1
CCOc1ccccc1N1CC(C(=O)Nc2ccc3c(c2)OCCO3)CC1=O (stereo not given)	-2	1	12*	0.9	-14	1
O=C(COc1ccc(Cl)cc1)NCc1ccncc1	0	1	1	1	2	1
CCOC(=O)CNC(=O)C1CCCc2c1[nH]c1ccc(Cl)cc21 (stereo not given)	-1	0.9	-8	1	-1	1
Cc1ccc(Cn2cc(SCC(N)=O)c3ccccc32)cc1	0	0.9	1	1	37*	0.9
COC(=O)c1ccc(C(=O)NCCCCO)cc1	0	1	-5	1	0	1
SMILES	Redox H2O2 prof	PMI act	Efa HMGR inh	Diaph act CS	p47phox inh	PMI act hi M6P
CCCCN(Cc1cc2cccc(C)c2[nH]c1=O)S(C)(=O)=O	x	x	x	x	-3	x
CC(=O)N1CCC(=NNc2ccnc3cc(Cl)ccc23)CC1	-10	1.7	-5	1	-38	2.3*
Cc1ccc(S(=O)(=O)/C(C#N)=C/c2c(N3CCC(C(N)=O)CC3)nc3c(C)cccn3c2=O)cc1	0	0.9	0	0.8	-30	0.9
CCOc1ccc(-c2[nH]ncc2Oc2ccccc2OCC)c(O)c1	0	0.9	24*	0.8	-5	0.9
S=C(N/N=C/c1cccs1)NC1CC2CCC1C2 (stereo not given)	x	x	x	x	-12	x
CCCN1CNc2c(c(=O)[nH]c(=S)n2CCc2ccccc2)C1	0	1.1	-3	1	-18	1.1
Cc1ccc2nc(N3C(=O)C(O)=C(C(=O)c4cc5ccccc5o4)C3c3cccs3)sc2c1 (stereo not given)	2	1.4	1	0.9	-125	2*
CN1c2ccsc2/C(=N/Nc2ccccc2)CS1(=O)=O	-2	1.5	-1	0.7	-8	2.1*
Cc1ccccc1N=Nc1c(C)[nH]n(-c2ccccc2)c1=O	0	0.9	-6	0.8	-10	0.9
O=c1[nH]nc(-c2ccc(F)cc2)cc1Cc1ccc(F)cc1	x	x	x	x	37*	x
O=C(Nc1ccc(-n2cccc2)cc1)C1CC1	0	1	-2	0.9	-3	1
Cc1[nH]c2ccccc2c1/C=N/Nc1ccc(F)cc1F	0	1.5	-2	0.8	-16	2.1*
COCCCN1C(=O)C(=O)/C(=C(/O)c2ccc(OC)cc2)C1c1ccc(O)c(OC)c1 (stereo not given)	5	0.9	12*	0.9	-20	1
O=C(Nc1ccc(N2CCOCC2)c(Cl)c1)c1ccc([N+](=O)[O-])o1	0	1	26*	0.9	5	0.9
C/C(=N\Nc1cccc(Cl)c1)c1ccncc1	-2	1.8	2	1	-6	2.3*
O=C(C1=C[C@@H]2[C@H]3C(=O)N(c4cccc(Cl)c4)C(=O)[C@H]3[C@@H](C(=O)c3ccc(Cl)cc3)N2C=C1)c1ccccc1	0	1.5	-3	0.9	-41	2.2*
O=C(O)c1cc(-c2ccc(N3CCOCC3)cc2)nn1-c1ccccc1Cl	0	1	21*	0.9	-15	0.9
Cc1ccc(/C=C/C(=O)O)cc1S(=O)(=O)NCCCO	-1	0.9	22*	0.9	-8	0.9
CCC(=O)Nc1ccc2c(c1)nc(CN1CCCCC1)n2C	-1	0.9	15*	0.9	-13	0.8
Cc1ccc(Cl)cc1NC1=C/C(=N\S(=O)(=O)c2cccs2)c2ccccc2C1=O	0	0.7	0	0.7	84*	0.8
CCN(C(=O)COC(=O)c1nn(-c2ccccc2)c(=O)c2ccccc12)C1CCS(=O)(=O)C1 (stereo not given)	x	x	x	x	-11	x
CCOC(=O)C1=C(O)c2ccccc2C(=O)/C1=C\c1ccc(CC)cc1	9	1.2	-4	0.7	56*	1.6
CSc1ccc(-c2nc(CN3CCCCC3c3cccnc3)c(C)o2)cc1 (stereo not given)	-1	0.9	0	1	-16	1
COc1ccc(N2CCN(Cc3nc4cc(Cl)ccc4c(=O)[nH]3)CC2)cc1	0	1	-3	1	-21	0.9
